The target of assay [1] is T1, Bromodomain-containing protein 4 (Homo sapiens, UniProt O60885). Kind of assay: Inhibition of His-tagged BRD4 bromodomain-1 (unknown origin) expressed in Escherichia coli BL21(DE3) at 5 uM using SGRGK(Ac)-GG-K(Ac)-GLG-K(Ac)-GGA-K(Ac)-RHRKVGG-K-Biotin as substrate preincubated for 15 mins followed by substrate addition measured after 10 mins by Alphascreen assay relative to control. The method in brief:
(§1)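 His-tagged BRD4_BD1 purified by Ni-NTA, anion exchange and gel filtration, tag retained. Assay buffer: 20 mM HEPES pH 7.4, 0.1% BSA, 0.01% Triton X-100, 1 mM DTT. Protein preincubated with compound 15 min at room temperature, biotinylated tetra-acetyl peptide added for 10 min, then streptavidin donor and nickel chelate acceptor beads for 60 min. Compounds screened at 20 and 5 µM; IC50 from three independent experiments.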

For assay [2], the target named is T1, Bromodomain-containing protein 4. Kind of assay: Inhibition of His-tagged BRD4 bromodomain-1 (unknown origin) expressed in Escherichia coli BL21(DE3) at 20 uM using SGRGK(Ac)-GG-K(Ac)-GLG-K(Ac)-GGA-K(Ac)-RHRKVGG-K-Biotin as substrate preincubated for 15 mins followed by substrate addition measured after 10 mins by Alphascreen assay relative to control. The method in brief: as §1
For orientation: In Alpha technology, singlet oxygen from a donor bead excites a nearby acceptor bead.

Assay [3] has the same target. Kind of assay: Inhibition of His-tagged BRD4 bromodomain-1 (unknown origin) expressed in Escherichia coli BL21(DE3) at 100 uM using SGRGK(Ac)-GG-K(Ac)-GLG-K(Ac)-GGA-K(Ac)-RHRKVGG-K-Biotin as substrate preincubated for 15 mins followed by substrate addition measured after 10 mins by Alphascreen assay relative to control.
The target is the same in assay [4]. Kind of assay: Inhibition of His-tagged BRD4 bromodomain-1 (unknown origin) expressed in Escherichia coli BL21(DE3) using SGRGK(Ac)-GG-K(Ac)-GLG-K(Ac)-GGA-K(Ac)-RHRKVGG-K-Biotin as substrate preincubated for 15 mins followed by substrate addition measured after 10 mins by Alphascreen assay. An outline of the steps: as §1
The target is the same in assay [5]. Nature of the assay: Binding affinity to His-tagged BRD4 bromodomain-1 (unknown origin) expressed in Escherichia coli BL21(DE3) assessed as change in melting temperature at 100 uM by SYPRO orange dye based thermal shift assay. An outline of the steps:
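Buffer of 20 mM HEPES pH 7.4, 100 mM NaCl and 1 mM DTT, with 5× SYPRO Orange and 5 µM BRD4_BD1. Compound at 100 µM or 0.5% DMSO, DMSO matched across wells. Heated at 2.5 °C/min from 25 to 95 °C. Tm compared with the DMSO control.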

Activity calls are given as the source filed them. The rule behind the calls is not given here.

Broadly, the inhibition is the relative decrease from the control value, in per cent. With `CCN1C(=O)c2cccc3c(S(=O)(=O)N4CCC(CNC(=O)OC(C)(C)C)CC4)ccc1c23`, in assay [1], the inhibition entry is “inactive”. Further, the inhibition in assay [2] was 18%.
`CCN1C(=O)c2cccc3c(S(=O)(=O)N[C@@H](Cc4ccccc4)C(=O)O)ccc1c23` displayed an inhibition in assay [1] of 4%. Besides, the inhibition result in assay [2] is “inactive”.
For the compound `CCN1C(=O)c2cccc3c(S(=O)(=O)N[C@H](C(=O)OC)C(C)C)ccc1c23`, the inhibition in assay [1] stood at 21%; in assay [2], 89%.
For `CCN1C(=O)c2cccc3c(S(=O)(=O)N4CCC[C@@H]4C(=O)Nc4ccc(Cl)cc4)ccc1c23`, the inhibition in assay [1] stood at 42%; in assay [2], 89%.
For `CCN1C(=O)c2cccc3c(S(=O)(=O)N4CCC[C@H](NC(=O)OC(C)(C)C)C4)ccc1c23`, in that order: 7% and 20%.
As for `CCN1C(=O)c2cccc3c(S(=O)(=O)N4CC[C@H](O)C4)ccc1c23`, the inhibition in assay [1] is 35%; in assay [2] it was 88%.
Consider `CCOC(=O)CNS(=O)(=O)c1ccc2c3c(cccc13)C(=O)N2CC`, for which the inhibition result in assay [1] is “inactive”. This compound registered an inhibition in assay [2] of 12%.
As for `CCN1C(=O)c2cccc3c(S(=O)(=O)Nc4ccccc4OC)ccc1c23`, the figures for the inhibition in assay [1] and in assay [2] were 33% and 82%, respectively.
As to `CCN1C(=O)c2cccc3c(S(=O)(=O)N4CCC[C@H]4CO)ccc1c23`, the inhibition in assay [1] came to 11%; in assay [2] it was 22.4%.
For `CCN1C(=O)c2cccc3c(S(=O)(=O)N4CCC[C@@H]4C(=O)Nc4ccc(C)cc4)ccc1c23`, the inhibition in assay [1] came to 8%; in assay [2] it was 51%.
`O=C(c1ccccc1)c1ccc(NS(=O)(=O)c2cccc(Br)c2)cc1` came in with an inhibition in assay [3] greater than 90%.
In assay [1], `CCN1C(=O)c2cccc3c(S(=O)(=O)N4CC[C@@H](N)C4)ccc1c23` gave an inhibition of 3%. The inhibition entry in assay [2] is “inactive”.
As for `CCN1C(=O)c2cccc3c(S(=O)(=O)N4CCC[C@@H](NC(=O)OC(C)(C)C)C4)ccc1c23`, the inhibition in assay [1] is 9%; in assay [2], 20%.
Consider `CCN1C(=O)c2cccc3c(S(=O)(=O)N4CCC[C@@H]4C(=O)NO)ccc1c23`, for which the inhibition in assay [1] amounted to 7%; in assay [2], 50%.
For `CCN1C(=O)c2cccc3c(S(=O)(=O)N4CCC[C@@H]4CO)ccc1c23` the same measures were 9% and 4%.
Take `CCN1C(=O)c2cccc3c(S(=O)(=O)NCCCO)ccc1c23`: the inhibition result in assay [1] and in assay [2] was “inactive” each time.
As to `CCN1C(=O)c2cccc3c(S(=O)(=O)N4CCC[C@@H]4C(=O)OC)ccc1c23`, the inhibition in assay [1] stood at 27%; in assay [2], 61%.
For `CCN1C(=O)c2cccc3c(S(=O)(=O)N[C@@H](Cc4ccccc4)C(=O)OC)ccc1c23` the same measures were 37% and 71%.
With `CCN1C(=O)c2cccc3c(S(=O)(=O)NCCC(=O)O)ccc1c23`, the figures for the inhibition in assay [1] and in assay [2] were 41% and 60%, respectively.
`CCN1C(=O)c2cccc3c(S(=O)(=O)N4CCC(CN)CC4)ccc1c23`: the inhibition in assay [1] is 23%; in assay [2], 74%.
For `CCN1C(=O)c2cccc3c(S(=O)(=O)N4CCOCC4)ccc1c23` the same measures were 55% and 97%.
A word on the IC50: it is the midpoint of a concentration-inhibition curve. Turning to `O=C1c2cccc3c(S(=O)(=O)N4CCCC4)ccc(c23)N1CCO`, the inhibition result in assay [1] was “inactive”. For the same compound, the inhibition was greater than 90% in assay [3] and 8% in assay [2]. The compound also yielded an IC50 in assay [4] of 69.2 µM.
`CCN1C(=O)c2cccc3c(S(=O)(=O)N4CC[C@@H](NC(=O)OC(C)(C)C)C4)ccc1c23`: the inhibition in assay [1] was 57%; in assay [3] it was greater than 90%; in assay [2], 95%. The same compound displayed an IC50 in assay [4] of 13.3 µM.
As for `CCN1C(=O)c2cccc3c(S(=O)(=O)N4CCC[C@H](O)C4)ccc1c23`, in assay [1], the inhibition result is “inactive”. The compound also had an inhibition in assay [2] of 14%.
In the case of `CCN1C(=O)c2cccc3c(S(=O)(=O)NCC(=O)O)ccc1c23`, the inhibition result in assay [1] is “inactive”. The compound further registered an inhibition in assay [2] of 53%.
As for `CCN1C(=O)c2cccc3c(S(=O)(=O)N4CCC(N)CC4)ccc1c23`, the inhibition result in assay [1] was “inactive”. This compound returned an inhibition in assay [2] of 16%.
What is called ΔTm is the change in melting temperature against a reference sample. Turning to `CCN1C(=O)c2cccc3c(S(=O)(=O)N4CCC[C@@H]4C(=O)Nc4ccccc4)ccc1c23`, the inhibition came to 87% in assay [1] and 100% in assay [2]. Also, inhibition in assay [4] was half-maximal at 1.43 µM (IC50). For the same compound, the thermal shift (ΔTm) in assay [5] is 13.9 °C.
`O=C(O)CN1C(=O)c2cccc3c(S(=O)(=O)N4CCCC4)ccc1c23`: the inhibition result in assay [1] was “inactive”. For the same compound, the inhibition was greater than 90% in assay [3] and 4% in assay [2]. Further, inhibition in assay [4] was half-maximal at 23.1 µM (IC50).
In the case of `CCN1C(=O)c2cccc3c(S(=O)(=O)N4CCC[C@@H]4C(=O)Nc4ccccc4C)ccc1c23`, in assay [1], the inhibition result was “inactive”. For the same compound, the inhibition in assay [2] is 39%.
In the case of `CCN1C(=O)c2cccc3c(S(=O)(=O)N4CC[C@@H](OC)C4)ccc1c23`, the figures for the inhibition in assay [1], in assay [3] and in assay [2] were 17%, greater than 90% and 8%, respectively. Also, half-maximal inhibition in assay [4] (IC50) required 13.3 µM.
Take `CCN1C(=O)c2cccc3c(S(=O)(=O)N4CCC[C@@H]4C(=O)Nc4ccc(O)cc4)ccc1c23`: the figures for the inhibition in assay [1] and in assay [2] were 18% and 63%, respectively.
Take `CCN1C(=O)c2cccc3c(S(=O)(=O)N4CCCCC4)ccc1c23`: the inhibition in assay [1] was 58%; in assay [3] it was greater than 90%; in assay [2] it was 99%. In assay [4], half-maximal inhibition (IC50) required 47.3 µM.
On to `CCN1C(=O)c2cccc3c(S(=O)(=O)N[C@H](C(=O)O)C(C)C)ccc1c23`, for which the inhibition result in assay [1] and in assay [2] was “inactive” throughout.
Consider `CCN1C(=O)c2cccc3c(S(=O)(=O)N4CCC[C@@H](O)C4)ccc1c23`, for which the results for the inhibition in assay [1], in assay [3] and in assay [2] were 9%, greater than 90% and 27%, respectively. Besides, in assay [4], half-maximal inhibition (IC50) required 32.2 µM.
Turning to `CCN1C(=O)c2cccc3c(S(=O)(=O)N4CCC[C@@H](N)C4)ccc1c23`, the inhibition result in assay [1] and in assay [2] was “inactive” each time.
For `CCN1C(=O)c2cccc3c(S(=O)(=O)N4CC[C@H](NC(=O)OC(C)(C)C)C4)ccc1c23`, the inhibition was 37% in assay [1], greater than 90% in assay [3] and 88% in assay [2]. This compound also had a concentration for half-maximal inhibition (IC50) in assay [4] of 50.7 µM.
Regarding `CCN1C(=O)c2cccc3c(S(=O)(=O)N4CC[C@H](OC)C4)ccc1c23`, the inhibition in assay [1] was 28%; in assay [2], 80%.
With `CC(=O)N1C(=O)c2cccc3c(S(=O)(=O)N4CCCC4)ccc1c23`, the inhibition in assay [1] is 7%; in assay [3], greater than 90%; in assay [2], 9%. The compound also came in with an IC50 in assay [4] of 12.7 µM.
Consider `CCN1C(=O)c2cccc3c(S(=O)(=O)N4CC[C@@H](O)C4)ccc1c23`, for which the results for the inhibition in assay [1], in assay [3] and in assay [2] were 21%, greater than 90% and 67%, respectively. The IC50 in assay [4] amounted to 27.5 µM.
For the compound `CCN1C(=O)c2cccc3c(S(=O)(=O)N4CCC(NC(=O)OC(C)(C)C)CC4)ccc1c23`, the inhibition is 18% in assay [1] and 45% in assay [2].
As for `CN1C(=O)c2cccc3c(S(=O)(=O)N4CCCC4)ccc1c23`, the values for the inhibition in assay [1] and in assay [2] were 5% and 25%, respectively.
For the compound `CCN1C(=O)c2cccc3c(S(=O)(=O)N4CCC[C@H](N)C4)ccc1c23`, the inhibition entry in assay [1] and in assay [2] was “inactive” each time.
Consider `CN(C)C(=O)CN1C(=O)c2cccc3c(S(=O)(=O)N4CCCC4)ccc1c23`, for which the inhibition entry in assay [1] and in assay [2] was “inactive” throughout. Also, the inhibition in assay [3] was greater than 90%. The same compound returned a half-inhibitory concentration (IC50) in assay [4] of 18.7 µM.
With `CCN1C(=O)c2cccc3c(S(=O)(=O)NCCC(=O)OC)ccc1c23`, the figures for the inhibition in assay [1] and in assay [2] were 29% and 66%, respectively.
Turning to `CCN1C(=O)c2cccc3c(S(=O)(=O)N4CC[C@H](N)C4)ccc1c23`, the inhibition entry in assay [1] and in assay [2] was “inactive” each time.
With `CCN1C(=O)c2cccc3c(S(=O)(=O)N(CC)CC)ccc1c23`, the figures for the inhibition in assay [1], in assay [3] and in assay [2] were 29%, greater than 90% and 82%, respectively. In assay [4], this compound returned a half-maximal inhibitory concentration (IC50) of 42.2 µM.
Regarding `CCN1C(=O)c2cccc3c(S(=O)(=O)N4CCC[C@@H]4C(=O)Nc4ccccc4O)ccc1c23`, the inhibition entry in assay [1] and in assay [2] was “inactive” in each case.
As for `CCCN1C(=O)c2cccc3c(S(=O)(=O)N4CCCC4)ccc1c23`, the inhibition entry in assay [1] was “inactive”. In addition, the results for the inhibition in assay [3] and in assay [2] were greater than 90% and 15%, respectively. The compound also came in with a 50% inhibitory concentration (IC50) in assay [4] of 11 µM.

(Values after ChEMBL document CHEMBL4152245, “Design, synthesis and biological evaluation of benzo[cd]indol-2(1H)-ones derivatives as BRD4 inhibitors” (Eur J Med Chem, 2018).)
